Measurements of several laboratories.
Lines come from different studies, so protocols differ.
Observed: cell growth or viability

SMILES	cell line	test	setting	IC50
CC(C(=O)N1CCCC1)c1cccc(C(OC(=O)N2CCCC2)c2ccccc2)c1 (stereo not shown)	FM3A	–	48 h	35 µM
C[C@@H]1C[C@H](O)[C@]2(O)O[C@@H]3C[C@@]4(C=O)[C@@H](CC[C@@H]5[C@@H]4CC[C@]4(C)[C@@H](C6=CC(=O)OC6)CC[C@]54O)C[C@H]3O[C@@H]2O1	L6	resazurin	72 h	7.5 µM
O=C1CCN(S(=O)(=O)c2ccc(F)cc2)CC(=O)c2ccccc2N1	L6	–	–	> 280 µM
COc1cc([C@@H]2c3cc4c(cc3[C@H](O)[C@H]3COC(=O)[C@H]23)OCO4)cc(OC)c1OC	L6	–	–	4 ng/mL
CC(C(=O)NCCc1ccccc1)c1cccc(C(OC(=O)NCCc2ccccc2)c2ccccc2)c1 (stereo not shown)	L1210	–	48 h	8.2 µM
Cc1n[nH]cc1-c1cc2nc([C@@H]3CC4CCN3CC4)[nH]c(=O)c2s1	COLO 205	MTT	–	0.0367 µM
COc1ccc(/C=C\c2cc(OC)c(OC)c(OC)c2)cc1O	L1210	–	48 h	0.0028 µM
CC(C(=O)n1nnc2ccccc21)c1cccc(C(OC(=O)n2nnc3ccccc32)c2ccccc2)c1 (stereo not shown)	L1210	–	48 h	38 µM
COc1cc(C(=O)c2cc3c(-c4ccccc4)c(OC)ccc3o2)cc(OC)c1OC	L1210	–	48 h	> 50 µM
CC(C(=O)N1CCCCC1)c1cccc(C(OC(=O)N2CCCCC2)c2ccccc2)c1 (stereo not shown)	FM3A	–	48 h	8 µM
C[C@@H]1C[C@H](O)[C@]2(O)O[C@@H]3C[C@@]4(C)[C@@H](CC[C@@H]5[C@@H]4CC[C@]4(C)[C@@H](C6=CC(=O)OC6)CC[C@]54O)C[C@H]3O[C@@H]2O1	L6	resazurin	72 h	7.63 µM
COc1ccc2c(c1)NC(=O)CN2c1nc(Cl)nc2c1COC2	MDA-MB-453	MTS	72 h	0.0193 µM
CC(C)=CCOc1c2occc2cc2ccc(=O)oc12	COLO 205	MTT	24 h	> 100 µM
CC(C(=O)NC1CCCC1)c1cccc(C(OC(=O)NC2CCCC2)c2ccccc2)c1 (stereo not shown)	L1210	–	48 h	9.8 µM
COc1ccc(N(C)c2nc(Cl)nc3cccnc23)cc1F	MDA-MB-453	MTS	72 h	0.0042 µM
Cc1c2oc3c(C)ccc(C(=O)N[C@@H]4C(=O)N[C@H](C(C)C)C(=O)N5CCC[C@H]5C(=O)N(C)CC(=O)N(C)[C@@H](C(C)C)C(=O)O[C@@H]4C)c3nc-2c(C(=O)N[C@@H]2C(=O)N[C@H](C(C)C)C(=O)N3CCC[C@H]3C(=O)N(C)CC(=O)N(C)[C@@H](C(C)C)C(=O)O[C@@H]2C)c(N)c1=O	GISTT1	resazurin	72 h	0.07 µM
N.N.[Cl][Pt][Cl]	NCI-H460	MTT	72 h	3 µM
CC(C(=O)NC1CCCCC1)c1cccc(C(OC(=O)NC2CCCCC2)c2ccccc2)c1 (stereo not shown)	FM3A	–	48 h	15 µM
C[C@H]1O[C@@H](O[C@H]2[C@@H](O)C[C@H](O[C@H]3[C@@H](O)C[C@H](O[C@H]4CC[C@@]5(C)[C@H](CC[C@@H]6[C@@H]5CC[C@]5(C)[C@@H](C7=CC(=O)OC7)CC[C@]65O)C4)O[C@@H]3C)O[C@@H]2C)C[C@H](O)[C@@H]1O	GISTT1	resazurin	72 h	< 0.16 µM
